The values that follow come from ChEMBL document CHEMBL4616691 (ACS Med Chem Lett, 2020).

The structures appear in SMILES notation. Converted amounts (≈) assume the structure as drawn. The source made the active and inactive calls. The rule behind the calls is not given here.

Data set [1] can be described thus: Thermodynamic solubility in 0.001N HCl by HPLC analysis. Format: physicochemical. Conditions: for solubility thermodynamic: 0.001N HCl, read-out: Therm_solubility. The method, boiled down: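 Thermodynamic solubility measured in 0.001 N HCl (pH 3), chosen to resemble acidic gastric fluid. Dissolved compound quantified by HPLC and reported in […].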
The nature of data set [2]: Inhibition of NPC1/VDAC1 in HUVEC cells assessed as reduction in cell proliferation pretreated for 24 hrs followed by [3H]thymidine incorporation by scintillation counter method. The data set is classed as cell-based. Conditions: Homo sapiens. The method, boiled down:
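HUVEC proliferation read by [³H]-thymidine incorporation, giving IC50. Mean ± SD of three independent experiments, each run in triplicate.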
Background: Incorporation of labelled thymidine or its analogues reports DNA synthesis.

The target in data set [3] is Vascular endothelial growth factor receptor 2 (Homo sapiens) (UniProt P35968). Kind of data set: Inhibition of VEGFR2 glycosylation in HUVEC cells assessed as disappearance of VEGFR2 at 0.5 to 2 uM measured after 24 hrs by Western blot analysis. The data set is classed as cell-based. A digest of the protocol:
(§1)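 HUVECs exposed to test compound at 0.05, 0.25, 0.5, 1 or 2 μM, or DMSO vehicle, for 24 h. Lysates probed by western blot for VEGFR2, phospho- and total ACC, phospho- and total S6K, with β-actin as loading reference.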
For orientation: A western blot detects proteins with antibodies after separation by electrophoresis.

Data set [4] concerns the target T1, NPC intracellular cholesterol transporter 1 (Homo sapiens) (UniProt O15118).
T1 sequence (whole entry): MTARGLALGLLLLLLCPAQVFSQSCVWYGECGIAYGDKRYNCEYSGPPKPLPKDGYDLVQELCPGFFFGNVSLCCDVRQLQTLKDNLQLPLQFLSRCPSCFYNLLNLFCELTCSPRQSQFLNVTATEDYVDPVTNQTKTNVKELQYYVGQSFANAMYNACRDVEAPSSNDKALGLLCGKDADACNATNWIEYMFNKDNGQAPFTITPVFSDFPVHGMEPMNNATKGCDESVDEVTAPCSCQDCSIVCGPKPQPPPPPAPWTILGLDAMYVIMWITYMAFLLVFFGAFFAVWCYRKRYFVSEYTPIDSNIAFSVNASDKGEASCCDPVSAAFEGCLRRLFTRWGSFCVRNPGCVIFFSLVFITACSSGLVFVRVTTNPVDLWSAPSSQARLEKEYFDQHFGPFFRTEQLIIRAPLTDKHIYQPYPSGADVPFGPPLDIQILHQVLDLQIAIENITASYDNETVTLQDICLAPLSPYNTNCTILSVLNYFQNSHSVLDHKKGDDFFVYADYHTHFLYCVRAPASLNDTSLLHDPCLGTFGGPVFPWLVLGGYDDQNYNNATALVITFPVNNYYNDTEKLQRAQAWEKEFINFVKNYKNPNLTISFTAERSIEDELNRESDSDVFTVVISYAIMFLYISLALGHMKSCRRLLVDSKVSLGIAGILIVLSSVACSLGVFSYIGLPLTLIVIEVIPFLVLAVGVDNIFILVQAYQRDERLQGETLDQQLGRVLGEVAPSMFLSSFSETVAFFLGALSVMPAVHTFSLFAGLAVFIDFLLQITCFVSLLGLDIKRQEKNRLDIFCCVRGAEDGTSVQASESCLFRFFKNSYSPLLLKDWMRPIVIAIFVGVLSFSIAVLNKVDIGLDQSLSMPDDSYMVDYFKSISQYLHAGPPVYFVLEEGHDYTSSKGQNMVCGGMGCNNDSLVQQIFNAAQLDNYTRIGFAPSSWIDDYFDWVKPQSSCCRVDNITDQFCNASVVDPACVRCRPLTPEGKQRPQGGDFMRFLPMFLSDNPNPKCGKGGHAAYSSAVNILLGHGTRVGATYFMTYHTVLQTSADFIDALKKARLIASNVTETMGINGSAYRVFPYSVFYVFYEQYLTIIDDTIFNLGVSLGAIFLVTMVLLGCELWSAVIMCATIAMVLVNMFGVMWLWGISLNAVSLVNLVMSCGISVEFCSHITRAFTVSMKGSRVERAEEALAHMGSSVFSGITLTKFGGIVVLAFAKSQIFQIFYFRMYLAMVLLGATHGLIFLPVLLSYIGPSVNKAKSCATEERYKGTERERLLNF
As to the kind of experiment: Inhibition of NPC1 in HUVEC cells assessed as accumulation of cholesterol in perinuclear structure at 0.2 uM incubated for 24 hrs by filipin staining based confocal microscopy analysis. Format: cell-based. A digest of the protocol:
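Primary HUVECs incubated 24 h with 0.2 μM compound or DMSO. Intracellular cholesterol stained with filipin and imaged by confocal fluorescence microscopy, 25x objective.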

Data set [5] has as its target Cytochrome P450 3A4 (Homo sapiens, UniProt P08684). As to the kind of experiment: Inhibition of CYP3A4 (unknown origin). The data set is classed as ADME.
In data set [6] the target is AMP-activated protein kinase, AMPK (Homo sapiens) (UniProt P54646+O43741+P54619+Q9UGJ0+Q9Y478+Q13131+Q9UGI9). Kind of data set: Activation of AMPK in HUVEC cells assessed as phosphorylation of acetyl CoA carboxylase measured after 24 hrs by Western blot analysis. Format: cell-based. A digest of the protocol: as §1
Data set [7] addresses Serine/threonine-protein kinase mTOR (Homo sapiens) (UniProt P42345). Kind of data set: Inhibition of mTOR in HUVEC cells assessed as reduction in phosphorylation of p70S6K measured after 24 hrs by Western blot analysis. The data set is classed as cell-based. A digest of the protocol:
as §1

Data set [8] has as its system HUVEC. Kind of data set: Inhibition of NPC1/VDAC1 in HUVEC cells assessed as inhibition of tube formation at 3 uM measured after 24 hrs by Calcein-AM staining based fluorescence microscopy analysis relative to control. The data set is classed as cell-based. Conditions: Homo sapiens. The method, boiled down:
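HUVECs seeded on Matrigel-coated wells and treated with DMSO or 3 μM compound for 24 h. Networks stained with Calcein-AM and imaged by fluorescence microscopy. Total tube length quantified from the images against DMSO control. Mean ± SD of three independent experiments.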

For data set [9], the system named is HUVEC. As to the kind of experiment: Effect on VEGFR2 localization in human HUVEC cells assessed as accumulation of VEGFR2 in perinuclear region at 2 uM by DAPI staining based confocal micrscopy. The data set is classed as functional, cell-based. The method, boiled down: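 HUVECs treated with DMSO or 2 μM compound. Cells immunostained for VEGFR2 (green) and Golgi marker GM130 (red), nuclei counterstained with DAPI. Imaged by confocal microscopy, scoring perinuclear VEGFR2 and its colocalization with GM130.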

Sequence of Cytochrome P450 3A4 (P08684 whole entry): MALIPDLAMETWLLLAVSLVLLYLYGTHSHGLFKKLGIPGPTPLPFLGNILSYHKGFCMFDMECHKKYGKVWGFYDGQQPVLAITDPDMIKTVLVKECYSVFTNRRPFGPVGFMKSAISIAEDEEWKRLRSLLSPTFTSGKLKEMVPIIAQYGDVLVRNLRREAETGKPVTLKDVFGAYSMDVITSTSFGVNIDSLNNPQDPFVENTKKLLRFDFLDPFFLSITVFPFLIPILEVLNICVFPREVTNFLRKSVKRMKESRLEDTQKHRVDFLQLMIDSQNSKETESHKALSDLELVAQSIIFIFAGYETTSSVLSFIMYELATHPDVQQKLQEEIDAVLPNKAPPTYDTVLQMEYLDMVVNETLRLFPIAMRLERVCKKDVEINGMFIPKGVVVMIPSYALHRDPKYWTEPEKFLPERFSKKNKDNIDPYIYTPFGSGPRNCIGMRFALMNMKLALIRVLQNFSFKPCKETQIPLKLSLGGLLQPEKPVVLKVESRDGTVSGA
Sequence of Vascular endothelial growth factor receptor 2 (Homo sapiens) (P35968 whole entry): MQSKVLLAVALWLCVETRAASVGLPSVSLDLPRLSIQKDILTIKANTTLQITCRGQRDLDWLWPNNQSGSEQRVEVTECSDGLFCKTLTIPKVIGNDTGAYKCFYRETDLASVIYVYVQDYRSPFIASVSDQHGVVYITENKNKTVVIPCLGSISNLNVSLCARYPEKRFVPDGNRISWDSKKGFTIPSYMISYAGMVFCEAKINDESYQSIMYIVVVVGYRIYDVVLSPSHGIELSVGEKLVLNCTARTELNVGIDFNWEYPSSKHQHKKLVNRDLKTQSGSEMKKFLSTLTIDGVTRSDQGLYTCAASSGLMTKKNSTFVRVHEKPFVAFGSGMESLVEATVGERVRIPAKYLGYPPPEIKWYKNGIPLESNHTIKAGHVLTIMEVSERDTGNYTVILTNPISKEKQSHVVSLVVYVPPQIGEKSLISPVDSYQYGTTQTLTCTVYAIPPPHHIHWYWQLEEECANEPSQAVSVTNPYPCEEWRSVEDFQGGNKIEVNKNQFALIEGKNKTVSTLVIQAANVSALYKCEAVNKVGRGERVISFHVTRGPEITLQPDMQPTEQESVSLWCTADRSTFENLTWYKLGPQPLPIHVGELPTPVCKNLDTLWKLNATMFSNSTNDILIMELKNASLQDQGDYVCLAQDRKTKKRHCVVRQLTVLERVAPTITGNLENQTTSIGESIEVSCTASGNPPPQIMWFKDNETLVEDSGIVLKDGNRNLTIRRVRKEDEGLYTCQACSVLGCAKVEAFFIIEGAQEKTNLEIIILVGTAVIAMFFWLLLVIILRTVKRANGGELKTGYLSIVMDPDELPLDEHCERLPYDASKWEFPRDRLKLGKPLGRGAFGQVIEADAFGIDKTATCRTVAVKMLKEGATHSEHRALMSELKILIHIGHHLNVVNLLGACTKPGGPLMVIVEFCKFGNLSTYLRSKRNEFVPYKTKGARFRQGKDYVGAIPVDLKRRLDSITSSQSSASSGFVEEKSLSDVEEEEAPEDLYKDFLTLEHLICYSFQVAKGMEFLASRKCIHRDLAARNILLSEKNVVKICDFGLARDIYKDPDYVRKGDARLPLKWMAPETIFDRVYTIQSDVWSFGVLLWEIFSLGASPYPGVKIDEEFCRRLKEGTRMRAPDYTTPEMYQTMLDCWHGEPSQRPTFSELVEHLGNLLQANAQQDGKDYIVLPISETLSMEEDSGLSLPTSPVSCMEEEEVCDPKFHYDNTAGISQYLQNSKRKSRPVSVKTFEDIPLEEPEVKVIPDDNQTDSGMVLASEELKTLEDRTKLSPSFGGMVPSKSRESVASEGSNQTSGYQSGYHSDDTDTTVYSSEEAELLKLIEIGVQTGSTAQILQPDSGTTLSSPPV

The term IC50 denotes the concentration that inhibits the measured activity by half. As for `CCC(C)n1ncn(-c2ccc(N3CCN(c4ccc(OC[C@@H]5CO[C@@](Cn6cncn6)(c6ccc(Cl)cc6Cl)O5)cn4)CC3)c(F)c2)c1=O` (some centres not stated), the solubility thermodynamic in data set [1] came to 0.848 µg/mL (≈ 1.17 µM). For the same molecule, the IC50 in [2] is 173 nM.

`CCC(C)n1ncn(-c2ccc(N3CCN(c4ccc(OC[C@@H]5CO[C@@](Cn6ccnc6)(c6ccc(Cl)cc6Cl)O5)cc4)CC3)c(F)c2)c1=O` (some centres not stated): the solubility thermodynamic in data set [1] came out at 17.2 µg/mL (≈ 23.7 µM). For the same molecule, the IC50 in [2] turned out to be 70.1 nM.

Regarding `CCC(C)n1ncn(-c2ccc(N3CCN(c4ccc(OC[C@@H]5CO[C@@](Cn6ccnc6)(c6ccc(Cl)cc6Cl)O5)cc4)CC3)nc2)c1=O` (some centres not stated), the solubility thermodynamic in data set [1] is 7.99 µg/mL (≈ 11.3 µM). Also, the IC50 in data set [2] came to 98.5 nM.

For orientation: inhibition means the share of the control response that was lost under treatment. As for `CCC(C)n1ncn(-c2ccc(N3CCN(c4ccc(OC[C@@H]5CO[C@@](Cn6cnnn6)(c6ccc(Cl)cc6Cl)O5)cn4)CC3)cc2)c1=O` (some centres not stated), the inhibition result in data set [3] and in data set [4] was “Active” each time. For the same molecule, the IC50 in data set [5] is over 90000 nM; in data set [2], 77.1 nM. The Activity result in data set [6] was “Dose-dependent effect”. Moreover, the inhibition entry in data set [7] was “Dose-dependent effect”; in data set [8], 70%. Also, in data set [1], the solubility thermodynamic is 0.951 µg/mL (≈ 1.34 µM). In addition, the result in data set [9] was Active.

Consider `CCC(C)n1ncn(-c2ccc(N3CCN(c4ccc(OC[C@@H]5CO[C@@](Cn6cncn6)(c6ccc(Cl)cc6Cl)O5)cc4)CC3)nc2)c1=O` (some centres not stated), for which, in data set [1], the solubility thermodynamic is 0.0539 µg/mL (≈ 0.0763 µM). The IC50 in [2] worked out at 222 nM.

In the case of `CCC(C)n1ncn(-c2ccc(N3CCN(c4ccc(OC[C@@H]5CO[C@@](Cn6ccnc6)(c6ccc(Cl)cc6Cl)O5)nc4)CC3)cc2)c1=O` (some centres not stated), the solubility thermodynamic in data set [1] came out at 6.48 µg/mL (≈ 9.19 µM). Besides, the IC50 in data set [2] was 468 nM.

Consider `CCC(C)n1ncn(-c2ccc(N3CCN(c4ccc(OC[C@@H]5CO[C@@](Cn6ccnc6)(c6ccc(Cl)cc6Cl)O5)cc4)CC3)cn2)c1=O` (some centres not stated), for which, in [1], the solubility thermodynamic is 41.3 µg/mL (≈ 58.6 µM). In addition, the IC50 in data set [2] amounted to 636 nM.

For the molecule `CCC(C)n1ncn(-c2ccc(N3CCN(c4ccc(OC[C@@H]5CO[C@@](Cn6cncn6)(c6ccc(Cl)cc6Cl)O5)cc4)CC3)cn2)c1=O` (some centres not stated), the solubility thermodynamic in data set [1] is 0.496 µg/mL (≈ 0.703 µM). Besides, the IC50 in data set [2] worked out at 188 nM.

In the case of `CCC(C)n1ncn(-c2ccc(N3CCN(c4ccc(OC[C@@H]5CO[C@@](Cn6cnnn6)(c6ccc(Cl)cc6Cl)O5)cc4)CC3)c(F)c2)c1=O` (some centres not stated), the inhibition entry in [4] was “Active”. Besides, the IC50 was over 90000 nM in data set [5] and 153 nM in data set [2]. In addition, the solubility thermodynamic in data set [1] stood at 0.0528 µg/mL (≈ 0.0729 µM).

For the molecule `CCC(C)n1ncn(-c2ccc(N3CCN(c4ccc(OC[C@@H]5CO[C@@](Cn6cncn6)(c6ccc(Cl)cc6Cl)O5)nc4)CC3)c(F)c2)c1=O` (some centres not stated), the solubility thermodynamic in data set [1] was 0.255 µg/mL (≈ 0.352 µM). Moreover, the IC50 in [2] was determined as 446 nM.

Regarding `CCC(C)n1ncn(-c2ccc(N3CCN(c4ccc(OCC5COC(Cn6cncn6)(c6ccc(Cl)cc6Cl)O5)cc4)CC3)cc2)c1=O` (configuration not stated) [ITRACONAZOLE], the inhibition result in data set [4] was “Active”. The molecule also had a Therm_solubility in data set [1] (buffer) of 0.0101 µg/mL. Also, the result in data set [9] was Active.

As for `CCC(C)n1ncn(-c2ccc(N3CCN(c4ccc(OC[C@@H]5CO[C@@](Cn6cnnn6)(c6ccc(Cl)cc6Cl)O5)cn4)CC3)c(F)c2)c1=O` (some centres not stated), the inhibition result in data set [4] is “Active”. Besides, in [1], the solubility thermodynamic was determined as 0.708 µg/mL (≈ 0.975 µM). For the same molecule, the IC50 in [2] came out at 108 nM.

Take `CCC(C)n1ncn(-c2ccc(N3CCN(c4ccc(OC[C@@H]5CO[C@@](Cn6cncn6)(c6ccc(Cl)cc6Cl)O5)cn4)CC3)cc2)c1=O` (some centres not stated): in data set [1], the solubility thermodynamic is 0.114 µg/mL (≈ 0.161 µM). Also, the concentration for half-maximal inhibition (IC50) in data set [2] was determined as 380 nM.

With `CCC(C)n1ncn(-c2ccc(N3CCN(c4ccc(OC[C@@H]5CO[C@@](Cn6cncn6)(c6ccc(Cl)cc6Cl)O5)nc4)CC3)cc2)c1=O` (some centres not stated), in data set [1], the solubility thermodynamic was determined as 0.116 µg/mL (≈ 0.164 µM). In data set [2], the IC50 was 687 nM.

Consider `CCC(C)n1ncn(-c2ccc(N3CCN(c4ccc(OC[C@@H]5CO[C@@](Cn6cncn6)(c6ccc(Cl)cc6Cl)O5)cc4)CC3)c(F)c2)c1=O` (some centres not stated), for which the solubility thermodynamic in [1] turned out to be 0.0291 µg/mL (≈ 0.0402 µM). The IC50 in data set [2] is 128 nM.

Consider `CCC(C)n1ncn(-c2ccc(N3CCN(c4ccc(OC[C@@H]5CO[C@@](Cn6ccnc6)(c6ccc(Cl)cc6Cl)O5)cn4)CC3)cc2)c1=O` (some centres not stated), for which the solubility thermodynamic in data set [1] came out at 2.94 µg/mL (≈ 4.16 µM). Besides, the IC50 in [2] was found to be 69.1 nM.

As for `CCC(C)n1ncn(-c2ccc(N3CCN(c4ccc(OC[C@@H]5CO[C@@](Cn6ccnc6)(c6ccc(Cl)cc6Cl)O5)cn4)CC3)c(F)c2)c1=O` (some centres not stated), the solubility thermodynamic in data set [1] is 125 µg/mL (≈ 173 µM). Also, the IC50 in data set [2] worked out at 68 nM.

In the case of `CCC(C)n1ncn(-c2ccc(N3CCN(c4ccc(OC[C@@H]5CO[C@@](Cn6cnnn6)(c6ccc(Cl)cc6Cl)O5)cc4)CC3)cc2)c1=O` (some centres not stated), the inhibition result in [4] was “Active”. Besides, in data set [1], the solubility thermodynamic is 0.321 µg/mL (≈ 0.455 µM).
